Experimental data reported in ChEMBL document CHEMBL1255429, “Efflux pumps are involved in the defense of Gram-negative bacteria against the natural products isobavachalcone and diospyrone” (2010).
Values after ≈ are worked out from the molar mass of the structure shown.

Columns and labels:
Format in all cases: functional
Escherichia coli [1] = experiment: Antimicrobial activity against Escherichia coli ATCC 10536 after 18 hrs by rapid INT colorimetric assay; conditions: ATCC 10536, 18 h
Procedure, shortened: (§1)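 Strains precultured overnight on Mueller-Hinton agar. Sample dissolved in DMSO-MHB, twofold serial dilutions in MHB, inoculum 1.5 × 10^6 CFU/ml; final DMSO below 2.5%. Incubated 37°C 18 h, then 0.2 mg/ml INT added, 30 min at 37°C. MIC = lowest concentration preventing yellow-to-pink change (complete growth inhibition). DMSO-only wells as negative control.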

Escherichia coli [2] = experiment: Antimicrobial activity against Escherichia coli ATCC 10536 after 18 hrs by rapid INT colorimetric assay in presence of efflux pump inhibitor phenylalanine arginine beta-naphthylamide; conditions: ATCC 10536, 18 h
Procedure, shortened: (§2)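 Broth microdilution MIC in Mueller-Hinton broth with PAßN at a final 20 μg/ml throughout. Twofold dilutions of sample from DMSO-MHB stock; inoculum 1.5 × 10^6 CFU/ml; 18 h at 37°C, final DMSO <2.5%. Growth read by INT (0.2 mg/ml, 30 min, 37°C). MIC taken as lowest concentration with no pink colour.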

Escherichia coli [3] = experiment: Antimicrobial activity against Escherichia coli ATCC 8739 after 18 hrs by rapid INT colorimetric assay; conditions: ATCC 8739, 18 h
Procedure, shortened: (§3)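 Strains precultured overnight on Mueller-Hinton agar. Samples dissolved in DMSO-MHB, serially diluted twofold in MHB, inoculum 1.5 × 10^6 CFU/ml in MHB added; 37°C, 18 h; final DMSO <2.5%. 0.2 mg/ml INT then added, 30 min at 37°C. MIC = lowest concentration preventing yellow-to-pink reduction, i.e. complete growth inhibition.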

Escherichia coli [4] = experiment: Antimicrobial activity against Escherichia coli ATCC 8739 after 18 hrs by rapid INT colorimetric assay in presence of efflux pump inhibitor phenylalanine arginine; conditions: ATCC 8739, 18 h; procedure, shortened: as §2
Escherichia coli [5] = experiment: Antimicrobial activity against Escherichia coli AG100 after 18 hrs by rapid INT colorimetric assay; conditions: AG100, 18 h; procedure, shortened: as §3
Escherichia coli [6] = experiment: Antimicrobial activity against Escherichia coli AG100 after 18 hrs by rapid INT colorimetric assay in presence of efflux pump inhibitor phenylalanine arginine; conditions: AG100, 18 h
Escherichia coli [7] = experiment: Antimicrobial activity against Escherichia coli AG100A after 18 hrs by rapid INT colorimetric assay; procedure, shortened: as §3
Escherichia coli [8] = experiment: Antimicrobial activity against Escherichia coli AG100A after 18 hrs by rapid INT colorimetric assay in presence of efflux pump inhibitor phenylalanine arginine
Escherichia coli [9] = experiment: Antimicrobial activity against tetracycline-resistant Escherichia coli AG100A after 18 hrs by rapid INT colorimetric assay; procedure, shortened: as §3
Escherichia coli [10] = experiment: Antimicrobial activity against tetracycline-resistant Escherichia coli AG100A after 18 hrs by rapid INT colorimetric assay in presence of efflux pump inhibitor phenylalanine arginine; procedure, shortened: as §2
Escherichia coli [11] = experiment: Antimicrobial activity against tetracycline-resistant Escherichia coli AG102 after 18 hrs by rapid INT colorimetric assay; conditions: AG102, 18 h; procedure, shortened: as §3
Escherichia coli [12] = experiment: Antimicrobial activity against tetracycline-resistant Escherichia coli AG102 after 18 hrs by rapid INT colorimetric assay in presence of efflux pump inhibitor phenylalanine arginine; conditions: AG102, 18 h; procedure, shortened: as §2
Klebsiella aerogenes [13] = experiment: Antimicrobial activity against Enterobacter aerogenes ATCC 13048 after 18 hrs by rapid INT colorimetric assay; conditions: ATCC 13048, 18 h; procedure, shortened: as §1
Klebsiella aerogenes [14] = experiment: Antimicrobial activity against Enterobacter aerogenes ATCC 13048 after 18 hrs by rapid INT colorimetric assay in presence of efflux pump inhibitor phenylalanine arginine; conditions: ATCC 13048, 18 h
Klebsiella aerogenes [15] = experiment: Antimicrobial activity against Enterobacter aerogenes EA-CM64 after 18 hrs by rapid INT colorimetric assay; conditions: EA-CM64, 18 h; procedure, shortened: as §3
Klebsiella aerogenes [16] = experiment: Antimicrobial activity against Enterobacter aerogenes EA-CM64 after 18 hrs by rapid INT colorimetric assay in presence of efflux pump inhibitor phenylalanine arginine; conditions: EA-CM64, 18 h
Klebsiella aerogenes [17] = experiment: Antimicrobial activity against Enterobacter aerogenes EA289 after 18 hrs by rapid INT colorimetric assay; conditions: EA289, 18 h; procedure, shortened: as §1
Klebsiella aerogenes [18] = experiment: Antimicrobial activity against Enterobacter aerogenes EA289 after 18 hrs by rapid INT colorimetric assay in presence of efflux pump inhibitor phenylalanine arginine; conditions: EA289, 18 h
Klebsiella aerogenes [19] = experiment: Antimicrobial activity against Enterobacter aerogenes EA294 after 18 hrs by rapid INT colorimetric assay; conditions: EA294, 18 h; procedure, shortened: as §3
Klebsiella aerogenes [20] = experiment: Antimicrobial activity against Enterobacter aerogenes EA294 after 18 hrs by rapid INT colorimetric assay in presence of efflux pump inhibitor phenylalanine arginine; conditions: EA294, 18 h
Klebsiella aerogenes [21] = experiment: Antimicrobial activity against Enterobacter aerogenes EA298 after 18 hrs by rapid INT colorimetric assay; conditions: EA298, 18 h; procedure, shortened: as §3
Klebsiella aerogenes [22] = experiment: Antimicrobial activity against Enterobacter aerogenes EA298 after 18 hrs by rapid INT colorimetric assay in presence of efflux pump inhibitor phenylalanine arginine; conditions: EA298, 18 h
Klebsiella aerogenes [23] = experiment: Antimicrobial activity against Enterobacter aerogenes EA27 after 18 hrs by rapid INT colorimetric assay; conditions: EA27, 18 h; procedure, shortened: as §1
Klebsiella aerogenes [24] = experiment: Antimicrobial activity against Enterobacter aerogenes EA27 after 18 hrs by rapid INT colorimetric assay in presence of efflux pump inhibitor phenylalanine arginine; conditions: EA27, 18 h
Klebsiella aerogenes [25] = experiment: Antimicrobial activity against Enterobacter aerogenes EA3 after 18 hrs by rapid INT colorimetric assay; conditions: EA3, 18 h; procedure, shortened: as §1
Klebsiella aerogenes [26] = experiment: Antimicrobial activity against Enterobacter aerogenes EA3 after 18 hrs by rapid INT colorimetric assay in presence of efflux pump inhibitor phenylalanine arginine; conditions: EA3, 18 h
Klebsiella aerogenes [27] = experiment: Antimicrobial activity against Enterobacter aerogenes EA5 after 18 hrs by rapid INT colorimetric assay; conditions: EA5, 18 h; procedure, shortened: as §1
Klebsiella aerogenes [28] = experiment: Antimicrobial activity against Enterobacter aerogenes EA5 after 18 hrs by rapid INT colorimetric assay in presence of efflux pump inhibitor phenylalanine arginine; conditions: EA5, 18 h
Klebsiella pneumoniae [29] = experiment: Antimicrobial activity against Klebsiella pneumoniae ATCC 11296 after 18 hrs by rapid INT colorimetric assay; conditions: ATCC 11296, 18 h; procedure, shortened: as §3
Klebsiella pneumoniae [30] = experiment: Antimicrobial activity against Klebsiella pneumoniae ATCC 11296 after 18 hrs by rapid INT colorimetric assay in presence of efflux pump inhibitor phenylalanine arginine; conditions: ATCC 11296, 18 h
Klebsiella pneumoniae [31] = experiment: Antimicrobial activity against Klebsiella pneumoniae KP55 after 18 hrs by rapid INT colorimetric assay; conditions: KP55, 18 h; procedure, shortened: as §1
Klebsiella pneumoniae [32] = experiment: Antimicrobial activity against Klebsiella pneumoniae KP55 after 18 hrs by rapid INT colorimetric assay in presence of efflux pump inhibitor phenylalanine arginine; conditions: KP55, 18 h
Klebsiella pneumoniae [33] = experiment: Antimicrobial activity against Klebsiella pneumoniae KP63 after 18 hrs by rapid INT colorimetric assay; conditions: KP63, 18 h; procedure, shortened: as §1
Klebsiella pneumoniae [34] = experiment: Antimicrobial activity against Klebsiella pneumoniae KP63 after 18 hrs by rapid INT colorimetric assay in presence of efflux pump inhibitor phenylalanine arginine; conditions: KP63, 18 h
Pseudomonas aeruginosa [35] = experiment: Antimicrobial activity against Pseudomonas aeruginosa PAO1 after 18 hrs by rapid INT colorimetric assay; conditions: PAO1, 18 h; procedure, shortened: as §3
Pseudomonas aeruginosa [36] = experiment: Antimicrobial activity against Pseudomonas aeruginosa PAO1 after 18 hrs by rapid INT colorimetric assay in presence of efflux pump inhibitor phenylalanine arginine; conditions: PAO1, 18 h
Pseudomonas aeruginosa [37] = experiment: Antimicrobial activity against Pseudomonas aeruginosa PA124 after 18 hrs by rapid INT colorimetric assay; conditions: PA124, 18 h; procedure, shortened: as §3
Pseudomonas aeruginosa [38] = experiment: Antimicrobial activity against Pseudomonas aeruginosa PA124 after 18 hrs by rapid INT colorimetric assay in presence of efflux pump inhibitor phenylalanine arginine; conditions: PA124, 18 h
Enterobacter cloacae [39] = experiment: Antimicrobial activity against Enterobacter cloacae Ec07769 after 18 hrs by rapid INT colorimetric assay; conditions: Ec07769, 18 h; procedure, shortened: as §1
Enterobacter cloacae [40] = experiment: Antimicrobial activity against Enterobacter cloacae Ec07769 after 18 hrs by rapid INT colorimetric assay in presence of efflux pump inhibitor phenylalanine arginine; conditions: Ec07769, 18 h
Enterobacter cloacae [41] = experiment: Antimicrobial activity against Enterobacter cloacae Ec1194 after 18 hrs by rapid INT colorimetric assay; conditions: Ec1194, 18 h; procedure, shortened: as §1
Enterobacter cloacae [42] = experiment: Antimicrobial activity against Enterobacter cloacae Ec1194 after 18 hrs by rapid INT colorimetric assay in presence of efflux pump inhibitor phenylalanine arginine; conditions: Ec1194, 18 h; procedure, shortened: as §2

SMILES: O=C(N[C@H](CO)[C@H](O)c1ccc([N+](=O)[O-])cc1)C(Cl)Cl [CHLORAMPHENICOL]
- MIC (Escherichia coli [1]): 1 µg/mL (≈ 3.09 µM)
- MIC (Escherichia coli [2]): 0.5 µg/mL
- MIC (Escherichia coli [3]): 4 µg/mL (≈ 12.4 µM)
- MIC (Escherichia coli [4]): 1 µg/mL
- MIC (Escherichia coli [5]): 4 µg/mL (≈ 12.4 µM)
- MIC (Escherichia coli [6]): 0.25 µg/mL
- MIC (Escherichia coli [7]): 0.5 µg/mL (≈ 1.55 µM)
- MIC (Escherichia coli [8]): 0.25 µg/mL
- MIC (Escherichia coli [9]): 32 µg/mL (≈ 99 µM)
- MIC (Escherichia coli [10]): 2 µg/mL
- MIC (Escherichia coli [11]): 32 µg/mL (≈ 99 µM)
- MIC (Escherichia coli [12]): 2 µg/mL
- MIC (Klebsiella aerogenes [13]): 4 µg/mL (≈ 12.4 µM)
- MIC (Klebsiella aerogenes [14]): 1 µg/mL
- MIC (Klebsiella aerogenes [15]): 256 µg/mL (≈ 792 µM)
- MIC (Klebsiella aerogenes [16]): 8 µg/mL
- MIC (Klebsiella aerogenes [17]): > 256 µg/mL
- MIC (Klebsiella aerogenes [18]): 128 µg/mL
- MIC (Klebsiella aerogenes [19]): 64 µg/mL (≈ 198 µM)
- MIC (Klebsiella aerogenes [20]): 16 µg/mL
- MIC (Klebsiella aerogenes [21]): 64 µg/mL (≈ 198 µM)
- MIC (Klebsiella aerogenes [22]): 16 µg/mL
- MIC (Klebsiella aerogenes [23]): > 256 µg/mL
- MIC (Klebsiella aerogenes [24]): 128 µg/mL
- MIC (Klebsiella aerogenes [25]): > 256 µg/mL
- MIC (Klebsiella aerogenes [26]): 128 µg/mL
- MIC (Klebsiella aerogenes [27]): > 256 µg/mL
- MIC (Klebsiella aerogenes [28]): 32 µg/mL
- MIC (Klebsiella pneumoniae [29]): 2 µg/mL (≈ 6.19 µM)
- MIC (Klebsiella pneumoniae [30]): 2 µg/mL
- MIC (Klebsiella pneumoniae [31]): 32 µg/mL (≈ 99 µM)
- MIC (Klebsiella pneumoniae [32]): 4 µg/mL
- MIC (Klebsiella pneumoniae [33]): > 256 µg/mL
- MIC (Klebsiella pneumoniae [34]): 128 µg/mL
- MIC (Pseudomonas aeruginosa [35]): 128 µg/mL (≈ 396 µM)
- MIC (Pseudomonas aeruginosa [36]): 8 µg/mL
- MIC (Pseudomonas aeruginosa [37]): 256 µg/mL (≈ 792 µM)
- MIC (Pseudomonas aeruginosa [38]): 8 µg/mL
- MIC (Enterobacter cloacae [39]): > 256 µg/mL
- MIC (Enterobacter cloacae [40]): 256 µg/mL
- MIC (Enterobacter cloacae [41]): 2 µg/mL (≈ 6.19 µM)
- MIC (Enterobacter cloacae [42]): 1 µg/mL
